Experimental data: ChEMBL document CHEMBL3758117, “Discovery of indeno[1,2-b]quinoxaline derivatives as potential anticancer agents” (Eur J Med Chem, 2016)
Activity calls are given as the source filed them. The calls are words filed in the database; no cut-off is given here.

Tested on: Escherichia coli
Experiment: Binding affinity to Escherichia coli negative supercoiled pBR322 DNA at 10 uM after 12 hrs by ethidium bromide staining based agarose gel electrophoresis
Settings: not given
In short: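 Negatively supercoiled pBR322 (400 ng) in TE buffer pH 8.0 was incubated with compound at 10 μM for 12 h at room temperature. Loading buffer with sarkosyl was added. Samples were run on 1% agarose at 6 V/cm for 2.5 h in TAE pH 8.5, stained with ethidium bromide and photographed under UV.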

SMILES | Activity
O=Cc1cccc2nc3c(nc12)-c1ccccc1C3=O | inactive
CN(C)CCCO/N=C1\c2ccccc2-c2nc3ccccc3nc21.Cl | inactive
Cc1cccc2nc3c(nc12)-c1ccccc1C3=O | inactive
O/N=C\c1cccc2nc3c(nc12)-c1ccccc1/C3=N/O | inactive
CN(C)CCCO/N=C1\c2ccccc2-c2nc3c(CN4CCOCC4)cccc3nc21.Cl | inactive

Tested on: MDA-MB-231
Experiment: Antiproliferative activity against human MDA-MB-231 cells after 72 hrs by XTT assay
Assay type: functional, cell-based
Settings: MDA-MB-231, 72 h
In short: (§1)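 Cells kept as monolayers in DMEM with 10% FBS, penicillin, streptomycin and amphotericin at 37°C, 5% CO2. Seeded at 5 x 10³ cells/well and exposed to compound for 72 h in medium with 10% FBS. XTT plus electron-coupling reagent added, 4 h at 37°C, absorbance read at 492 nm. Percent of control growth uses mean absorbance (n = 3). The 50% value is taken from the linear portion of the curve.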

SMILES | IC50 [µM]
O=Cc1cccc2nc3c(nc12)-c1ccccc1C3=O | > 10
CN(C)CCCO/N=C1\c2ccccc2-c2nc3ccccc3nc21.Cl | 7.01
Cc1cccc2nc3c(nc12)-c1ccccc1C3=O | > 10
O/N=C\c1cccc2nc3c(nc12)-c1ccccc1/C3=N/O | 10.8
CN(C)CCCO/N=C1\c2ccccc2-c2nc3c(CN4CCOCC4)cccc3nc21.Cl | 9.97

Tested on: not listed separately
Experiment: Antiproliferative activity against human H1299 cells after 72 hrs by XTT assay
Assay type: functional, cell-based
Settings: NCI-H1299, 72 h
In short: as §1

SMILES | IC50 [µM]
O=Cc1cccc2nc3c(nc12)-c1ccccc1C3=O | > 10
CN(C)CCCO/N=C1\c2ccccc2-c2nc3ccccc3nc21.Cl | 7.19
Cc1cccc2nc3c(nc12)-c1ccccc1C3=O | > 10
O/N=C\c1cccc2nc3c(nc12)-c1ccccc1/C3=N/O | 8.13
CN(C)CCCO/N=C1\c2ccccc2-c2nc3c(CN4CCOCC4)cccc3nc21.Cl | 6.93

Tested on: not listed separately
Experiment: Antiproliferative activity against human PC3 cells after 72 hrs by XTT assay
Assay type: functional, cell-based
Settings: PC-3, 72 h
In short: as §1

SMILES | IC50 [µM]
O=Cc1cccc2nc3c(nc12)-c1ccccc1C3=O | > 10
CN(C)CCCO/N=C1\c2ccccc2-c2nc3ccccc3nc21.Cl | 8.63
Cc1cccc2nc3c(nc12)-c1ccccc1C3=O | > 10
O/N=C\c1cccc2nc3c(nc12)-c1ccccc1/C3=N/O | 9.45
CN(C)CCCO/N=C1\c2ccccc2-c2nc3c(CN4CCOCC4)cccc3nc21.Cl | 9.92

Tested on: not listed separately
Experiment: Antiproliferative activity against human HuH7 cells after 72 hrs by XTT assay
Assay type: functional, cell-based
Settings: Huh-7, 72 h
In short: as §1

SMILES | IC50 [µM]
O=Cc1cccc2nc3c(nc12)-c1ccccc1C3=O | > 10
CN(C)CCCO/N=C1\c2ccccc2-c2nc3ccccc3nc21.Cl | 5.38
Cc1cccc2nc3c(nc12)-c1ccccc1C3=O | > 10
O/N=C\c1cccc2nc3c(nc12)-c1ccccc1/C3=N/O | 8.61
CN(C)CCCO/N=C1\c2ccccc2-c2nc3c(CN4CCOCC4)cccc3nc21.Cl | 6.78

Tested on: MRC5
Experiment: Antiproliferative activity against human MRC5 cells after 72 hrs by XTT assay
Assay type: cell-based
Settings: MRC5, 72 h
In short: as §1

SMILES | IC50 [µM]
O=Cc1cccc2nc3c(nc12)-c1ccccc1C3=O | 78.9
CN(C)CCCO/N=C1\c2ccccc2-c2nc3ccccc3nc21.Cl | 19.9
Cc1cccc2nc3c(nc12)-c1ccccc1C3=O | 87.1
O/N=C\c1cccc2nc3c(nc12)-c1ccccc1/C3=N/O | 6.54
CN(C)CCCO/N=C1\c2ccccc2-c2nc3c(CN4CCOCC4)cccc3nc21.Cl | 73.5

Tested on: MRC5
Experiment: Selectivity index, ratio of IC50 for human MRC5 cells to IC50 for human MDA-MB-231 cells
Assay type: functional
Settings: not given

SMILES | Ratio IC50
CN(C)CCCO/N=C1\c2ccccc2-c2nc3ccccc3nc21.Cl | 2.83
O/N=C\c1cccc2nc3c(nc12)-c1ccccc1/C3=N/O | 0.61
CN(C)CCCO/N=C1\c2ccccc2-c2nc3c(CN4CCOCC4)cccc3nc21.Cl | 7.37

Tested on: not listed separately
Experiment: Selectivity index, ratio of IC50 for human MRC5 cells to IC50 for human H1299 cells
Assay type: functional
Settings: not given

SMILES | Ratio IC50
CN(C)CCCO/N=C1\c2ccccc2-c2nc3ccccc3nc21.Cl | 2.76
O/N=C\c1cccc2nc3c(nc12)-c1ccccc1/C3=N/O | 0.8
CN(C)CCCO/N=C1\c2ccccc2-c2nc3c(CN4CCOCC4)cccc3nc21.Cl | 10.6

Tested on: MRC5
Experiment: Selectivity index, ratio of IC50 for human MRC5 cells to IC50 for human PC3 cells
Assay type: functional
Settings: not given

SMILES | Ratio IC50
CN(C)CCCO/N=C1\c2ccccc2-c2nc3ccccc3nc21.Cl | 2.3
O/N=C\c1cccc2nc3c(nc12)-c1ccccc1/C3=N/O | 0.69
CN(C)CCCO/N=C1\c2ccccc2-c2nc3c(CN4CCOCC4)cccc3nc21.Cl | 7.41

Tested on: Huh-7
Experiment: Selectivity index, ratio of IC50 for human MRC5 cells to IC50 for human HuH7 cells
Assay type: functional
Settings: not given

SMILES | Ratio IC50
CN(C)CCCO/N=C1\c2ccccc2-c2nc3ccccc3nc21.Cl | 3.69
O/N=C\c1cccc2nc3c(nc12)-c1ccccc1/C3=N/O | 0.76
CN(C)CCCO/N=C1\c2ccccc2-c2nc3c(CN4CCOCC4)cccc3nc21.Cl | 10.84

Target: T1, DNA topoisomerase 1 (Homo sapiens) (UniProt P11387)
T1 sequence (whole entry): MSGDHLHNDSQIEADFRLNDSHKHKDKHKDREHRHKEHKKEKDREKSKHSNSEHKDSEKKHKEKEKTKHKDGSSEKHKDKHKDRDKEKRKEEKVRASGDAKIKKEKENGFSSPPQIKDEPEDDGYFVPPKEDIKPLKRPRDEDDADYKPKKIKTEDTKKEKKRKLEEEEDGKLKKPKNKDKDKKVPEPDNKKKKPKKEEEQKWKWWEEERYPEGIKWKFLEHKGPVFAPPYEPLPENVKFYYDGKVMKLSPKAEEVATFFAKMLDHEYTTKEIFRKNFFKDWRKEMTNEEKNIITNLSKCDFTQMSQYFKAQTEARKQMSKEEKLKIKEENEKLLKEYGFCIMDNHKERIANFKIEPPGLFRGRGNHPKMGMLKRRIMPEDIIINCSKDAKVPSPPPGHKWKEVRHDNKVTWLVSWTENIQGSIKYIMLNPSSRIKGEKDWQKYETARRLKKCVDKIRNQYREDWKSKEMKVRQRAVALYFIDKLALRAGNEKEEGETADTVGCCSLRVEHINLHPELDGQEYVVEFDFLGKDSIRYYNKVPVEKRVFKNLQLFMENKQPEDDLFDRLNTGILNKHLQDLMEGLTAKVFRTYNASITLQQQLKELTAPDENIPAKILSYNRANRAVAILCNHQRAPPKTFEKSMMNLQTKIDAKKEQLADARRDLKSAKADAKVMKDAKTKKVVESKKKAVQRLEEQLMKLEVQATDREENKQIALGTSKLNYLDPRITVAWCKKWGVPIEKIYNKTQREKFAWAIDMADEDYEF
Experiment: Inhibition of human DNA topoisomerase 1-mediated relaxation of supercoiled pBR322 DNA at 100 uM after 30 mins by ethidium bromide staining based agarose gel electrophoresis
Settings: not given
In short: (§2)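 Human topo I or topo II (2 units) was reacted with 0.2 μg supercoiled pBR322 in 20 μl Tris-HCl pH 7.5 containing KCl, DTT, EDTA, MgCl2 and BSA, with DMSO held at 0.5%, for 30 min at 37°C. The reaction was stopped with SDS. Samples were run on 1% agarose in Tris-acetate/EDTA at 1.5 V/cm for 2-3 h and stained with ethidium bromide. Relaxation was quantified by densitometry of the supercoiled band area.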

SMILES | topoisomerase 1 inhibition (active/inactive)
O=Cc1cccc2nc3c(nc12)-c1ccccc1C3=O | inactive
CN(C)CCCO/N=C1\c2ccccc2-c2nc3ccccc3nc21.Cl | Active
O/N=C\c1cccc2nc3c(nc12)-c1ccccc1/C3=N/O | inactive
CN(C)CCCO/N=C1\c2ccccc2-c2nc3c(CN4CCOCC4)cccc3nc21.Cl | Active

Target: T1, DNA topoisomerase 1 (Homo sapiens)
Experiment: Inhibition of human DNA topoisomerase 1-mediated relaxation of supercoiled pBR322 DNA at 10 uM after 30 mins by ethidium bromide staining based agarose gel electrophoresis
Settings: not given
In short: as §2

SMILES | inhibition
CN(C)CCCO/N=C1\c2ccccc2-c2nc3ccccc3nc21.Cl | Active
CN(C)CCCO/N=C1\c2ccccc2-c2nc3c(CN4CCOCC4)cccc3nc21.Cl | inactive

Target: DNA topoisomerase 2-alpha (Homo sapiens) (UniProt P11388)
Sequence (P11388 whole entry): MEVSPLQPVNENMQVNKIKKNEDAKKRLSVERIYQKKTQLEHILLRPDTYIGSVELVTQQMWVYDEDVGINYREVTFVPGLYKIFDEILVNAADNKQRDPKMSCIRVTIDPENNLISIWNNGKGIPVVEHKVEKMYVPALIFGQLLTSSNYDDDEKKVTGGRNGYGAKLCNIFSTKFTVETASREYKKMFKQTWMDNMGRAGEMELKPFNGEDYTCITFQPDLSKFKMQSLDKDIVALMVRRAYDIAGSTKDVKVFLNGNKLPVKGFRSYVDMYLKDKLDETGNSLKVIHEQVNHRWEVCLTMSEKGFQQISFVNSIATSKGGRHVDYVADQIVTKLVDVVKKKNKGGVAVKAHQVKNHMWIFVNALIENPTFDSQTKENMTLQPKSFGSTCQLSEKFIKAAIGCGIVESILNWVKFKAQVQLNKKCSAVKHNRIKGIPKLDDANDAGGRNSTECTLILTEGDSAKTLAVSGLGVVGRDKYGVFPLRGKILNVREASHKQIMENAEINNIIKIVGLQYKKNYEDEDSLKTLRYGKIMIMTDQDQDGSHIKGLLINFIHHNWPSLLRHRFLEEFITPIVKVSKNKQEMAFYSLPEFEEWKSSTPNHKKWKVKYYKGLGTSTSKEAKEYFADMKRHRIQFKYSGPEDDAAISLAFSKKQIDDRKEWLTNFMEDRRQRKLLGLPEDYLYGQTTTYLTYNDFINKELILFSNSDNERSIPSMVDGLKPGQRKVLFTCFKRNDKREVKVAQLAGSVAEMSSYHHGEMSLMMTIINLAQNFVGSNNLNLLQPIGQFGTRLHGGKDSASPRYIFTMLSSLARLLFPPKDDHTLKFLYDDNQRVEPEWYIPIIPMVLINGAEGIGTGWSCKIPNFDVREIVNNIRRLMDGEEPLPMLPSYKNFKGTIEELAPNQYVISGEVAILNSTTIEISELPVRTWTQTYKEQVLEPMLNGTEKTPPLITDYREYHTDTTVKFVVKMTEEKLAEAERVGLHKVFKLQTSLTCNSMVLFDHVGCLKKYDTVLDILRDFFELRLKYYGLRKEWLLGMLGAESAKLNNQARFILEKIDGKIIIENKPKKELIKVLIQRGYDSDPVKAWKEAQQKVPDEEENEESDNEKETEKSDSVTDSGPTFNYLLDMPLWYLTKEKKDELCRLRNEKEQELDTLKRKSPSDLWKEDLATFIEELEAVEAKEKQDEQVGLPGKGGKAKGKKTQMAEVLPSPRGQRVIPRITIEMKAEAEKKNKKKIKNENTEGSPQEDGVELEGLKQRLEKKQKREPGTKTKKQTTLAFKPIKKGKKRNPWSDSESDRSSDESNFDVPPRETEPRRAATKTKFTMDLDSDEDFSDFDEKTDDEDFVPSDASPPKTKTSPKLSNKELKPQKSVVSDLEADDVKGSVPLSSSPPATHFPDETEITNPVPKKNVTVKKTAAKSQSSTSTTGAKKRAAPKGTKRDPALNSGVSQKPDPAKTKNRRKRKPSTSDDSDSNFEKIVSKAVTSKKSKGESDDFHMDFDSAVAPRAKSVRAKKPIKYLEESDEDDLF
Experiment: Inhibition of human DNA topoisomerase 2-mediated relaxation of supercoiled pBR322 DNA at 100 uM after 30 mins by ethidium bromide staining based agarose gel electrophoresis
Settings: not given
In short: as §2

SMILES | inhibition call (active/not active) | inhibition
O=Cc1cccc2nc3c(nc12)-c1ccccc1C3=O | inactive | –
CN(C)CCCO/N=C1\c2ccccc2-c2nc3ccccc3nc21.Cl | Active | –
O/N=C\c1cccc2nc3c(nc12)-c1ccccc1/C3=N/O | inactive | –
CN(C)CCCO/N=C1\c2ccccc2-c2nc3c(CN4CCOCC4)cccc3nc21.Cl | – | Active

Target: DNA topoisomerase 2-alpha (Homo sapiens) (UniProt P11388)
Experiment: Inhibition of human DNA topoisomerase 2-mediated relaxation of supercoiled pBR322 DNA at 10 uM after 30 mins by ethidium bromide staining based agarose gel electrophoresis
Settings: not given
In short: as §2

SMILES | topoisomerase 2 inhibition (active/not active)
CN(C)CCCO/N=C1\c2ccccc2-c2nc3ccccc3nc21.Cl | inactive
CN(C)CCCO/N=C1\c2ccccc2-c2nc3c(CN4CCOCC4)cccc3nc21.Cl | inactive
